Measured values pooled from the literature.
Lines come from different studies, so protocols differ.
MTNR1A: Melatonin receptor type 1A (MTNR1A, Homo sapiens, UniProt P48039)

| SMILES | target | assay | test system | setting | measurement | value |
| --- | --- | --- | --- | --- | --- | --- |
| COc1ccc2cccc(C(CO)CNC(=O)CF)c2c1 (centres unmarked) | MTNR1A | cAMP, agonist, TR-FRET | CHO-K1 | 20 min | Emax | 93% |
| Cc1nn(C)cc1-c1nc2c(N3CCN(Cc4ccc(Cl)cc4)CC3)c(Cl)cnc2[nH]1 | Tyrosine-protein kinase receptor Tie-1 (TIE1, Homo sapiens, UniProt P35590) | binding, competition with immobilised ligand | – | 1 µM | remaining binding | 47% |
| C#Cc1n[nH]c2c(-c3cn([C@@H](C)c4ccccn4)c(=O)[nH]c3=O)cc(F)cc12 | Aurora kinase C (AURKC, Homo sapiens, UniProt Q9UQB9) | enzyme activity, inhibitor | – | 0.1 µM | inhibition | 1.4% |
| CCN(CC)CCCC[C@H](NC(=O)[C@H](CC(C)C)NC(=O)[C@H](C)NC(=O)[C@H](Cc1ccccc1)NC(=O)c1ccc(C(C)(C)C)cc1)C(=O)N[C@@H](CO)C(=O)OC | BRWD3 (Homo sapiens, UniProt Q6RI45) | thermal stability, DSF | – | 25 µM | ΔTm | -0.57 °C |
| Nc1ncc(-c2nc(N3CCOCC3)nc(N3CCOCC3)n2)c(C(F)F)n1 | Aurora kinase A (AURKA, Homo sapiens, UniProt O14965) | binding, competition with immobilised ligand | – | 10 µM | remaining binding | 52% |
| COc1ncccc1-c1cnn2ccc(N3CCN(C(=O)OC(C)C)CC3)nc12 | BMP-2-inducible protein kinase (BMP2K, Homo sapiens, UniProt Q9NSY1) | binding, competition with immobilised ligand | – | 1 µM | remaining binding | 3.5% |
| COc1ccc2[nH]cc(CCNC(=O)CI)c2c1 | MTNR1A | cAMP, agonist, TR-FRET | CHO-K1 | 20 min | Emax | 103% |
| COCc1c(-c2cc3cc(C)cc(OC)c3s2)c2c(N)ncnn2c1CN1CCNC(=O)C1 | 5-hydroxytryptamine receptor 2C (HTR2C, Homo sapiens, UniProt P28335) | ligand displacement, radioligand | – | 10 µM | inhibition | 30% |
